Columns and labels:
TC-71 cell line = assay: DIMSCAN in vitro cytotoxicity testing, TC-71; assay type: cell-based
How it was run: (§1)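 Test compound incubated with cells of a 24-line pediatric cancer panel for 96 h at 0.1 nM to 1 μM, then assessed by DIMSCAN. Relative IC50 (rIC50) derived per line. Panel comparison value is the panel rIC50 divided by the rIC50 of each cell line.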

CHLA-90 cell line = assay: DIMSCAN in vitro cytotoxicity testing, CHLA-90; assay type: cell-based
How it was run: as §1

NALM-6 cell line = assay: DIMSCAN in vitro cytotoxicity testing, NALM-6; assay type: cell-based
How it was run: as §1

Kasumi-1 cell line = assay: DIMSCAN in vitro cytotoxicity testing, Kasumi-1; assay type: cell-based
How it was run: as §1

Karpas-299 cell line = assay: DIMSCAN in vitro cytotoxicity testing, Karpas-299; assay type: cell-based
How it was run: as §1

KT-10 Wilms xenograft = assay: PPTP in vivo xenograft testing, KT-10; design: species or system mice
EW5 Ewing xenograft = assay: PPTP in vivo xenograft testing, EW5; design: species or system mice
CHLA258 Ewing xenograft = assay: PPTP in vivo xenograft testing, CHLA258; design: species or system mice
[1] = tested on: Rh30R ALV rhabdomyosarcoma xenograft; assay: PPTP in vivo xenograft testing, Rh30R; design: species or system mice
[2] = tested on: Rh36 EMB rhabdomyosarcoma xenograft; assay: PPTP in vivo xenograft testing, Rh36; design: species or system mice
[3] = tested on: BT-28 medulloblastoma xenograft; assay: PPTP in vivo xenograft testing, BT-28; design: species or system mice
[4] = tested on: BT-50 medulloblastoma xenograft; assay: PPTP in vivo xenograft testing, BT-50; design: species or system mice
[5] = tested on: D645 glioblastoma xenograft; assay: PPTP in vivo xenograft testing, D645; design: species or system mice
[6] = tested on: NB-1643 neuroblastoma xenograft; assay: PPTP in vivo xenograft testing, NB-1643; design: species or system mice
[7] = tested on: OS-33 osteosarcoma xenograft; assay: PPTP in vivo xenograft testing, OS-33; design: species or system mice
[8] = tested on: ALL-7 ALL B-precursor xenograft; assay: PPTP in vivo xenograft testing, ALL-7; design: species or system mice
[9] = tested on: ALL-19 ALL B-precursor xenograft; assay: PPTP in vivo xenograft testing, ALL-19; design: species or system mice
[10] = tested on: PPTP solid tumor xenografts; assay: PPTP in vivo testing, solid tumor xenograft panels summary; design: species or system mice
ALL xenografts = assay: PPTP in vivo testing, ALL xenograft panel summary; design: species or system mice
[11] = Tolerability in xenograft-bearing mice; assay type: in vivo
[12] = 1 mg/kg IP Q4Dx3 repeated at Day 21
[13] = NB-1643, 1 mg/kg IP Q4Dx3 repeated at Day 21
[14] = 1.5 mg/kg IP Q4Dx3 repeated at Day 21

Compound: C=C1C[C@@H]2CC[C@@]34C[C@H]5O[C@H]6[C@@H](O3)[C@H]3O[C@H](CC[C@@H]3O[C@H]6[C@H]5O4)CC(=O)C[C@@H]3[C@@H](OC)[C@@H](C[C@H](O)CN)O[C@H]3C[C@H]3O[C@@H](CC[C@@H]1O2)C[C@@H](C)C3=C [Eribulin]
- Panel rIC50/Line rIC50 (TC-71 cell line; TC-71): 2.45
- Relative in/out% (TC-71 cell line; TC-71): −99%
- Ymin % (observed) (TC-71 cell line; TC-71): 0.01%
- IC50 (TC-71 cell line; TC-71, 96 h, read-out: rIC50): 110 pM
- IC50 (CHLA-90 cell line; 96 h, read-out: rIC50): 1770 pM
- Panel rIC50/Line rIC50 (CHLA-90 cell line; CHLA-90): 0.15
- Relative in/out% (CHLA-90 cell line; CHLA-90): −67%
- Ymin % (observed) (CHLA-90 cell line; CHLA-90): 9.26%
- IC50 (NALM-6 cell line; Homo sapiens, NALM-6, 96 h, read-out: rIC50): 590 pM
- Panel rIC50/Line rIC50 (NALM-6 cell line; NALM-6): 0.46
- Relative in/out% (NALM-6 cell line; NALM-6): −99%
- Ymin % (observed) (NALM-6 cell line; NALM-6): 0.03%
- IC50 (Kasumi-1 cell line; Homo sapiens, Kasumi 1, 96 h, read-out: rIC50): 4110 pM
- Panel rIC50/Line rIC50 (Kasumi-1 cell line; Kasumi-1): 0.07
- Relative in/out% (Kasumi-1 cell line; Kasumi-1): −86%
- Ymin % (observed) (Kasumi-1 cell line; Kasumi-1): 3.92%
- IC50 (Karpas-299 cell line; Homo sapiens, KARPAS-299, 96 h, read-out: rIC50): < 100 pM
- Panel rIC50/Line rIC50 (Karpas-299 cell line; Karpas-299): >2.74
- Relative in/out% (Karpas-299 cell line; Karpas-299): −100%
- Ymin % (observed) (Karpas-299 cell line; Karpas-299): 0.03%
- EFS activity (KT-10 Wilms xenograft; 1 mg/kg IP): High (High activity requires: (a) an EFS T/C >2; (b) a significant difference in EFS distributions, and (c) a net reduction in median tumor volume for animals in the treated group at the end of treatment as compared to at treatment initiation)
- Response activity (KT-10 Wilms xenograft; 1 mg/kg IP): High (A high level of activity is indicated by a score of 6 or more)
- T/C volume activity (KT-10 Wilms xenograft; 1 mg/kg IP): High (High activity = T/C ≤0.15)
- EFS T/C (KT-10 Wilms xenograft; [12]): >3.7
- Median final RTV (CD45%) (KT-10 Wilms xenograft; [12]): 0.0
- Tumor volume T/C (KT-10 Wilms xenograft; 1 mg/kg IP, Day 21 or earlier): 0.01
- EFS activity (EW5 Ewing xenograft; 1 mg/kg IP): Int (Intermediate activity = criteria (a) and (b) above, but not having a net reduction in median tumor volume for treated animals at the end of the study)
- Response activity (EW5 Ewing xenograft; 1 mg/kg IP): Int (intermediate activity by a score of ≥2 but <6)
- T/C volume activity (EW5 Ewing xenograft; 1 mg/kg IP): High (High activity = T/C ≤0.15)
- EFS T/C (EW5 Ewing xenograft; [12]): 3.3
- Median final RTV (CD45%) (EW5 Ewing xenograft; [12]): >4
- Time to event (EW5 Ewing xenograft; [12]): 41.3
- Tumor volume T/C (EW5 Ewing xenograft; 1 mg/kg IP, Day 21 or earlier): 0.13
- EFS activity (CHLA258 Ewing xenograft; 1 mg/kg IP): High (High activity requires: (a) an EFS T/C >2; (b) a significant difference in EFS distributions, and (c) a net reduction in median tumor volume for animals in the treated group at the end of treatment as compared to at treatment initiation)
- Response activity (CHLA258 Ewing xenograft; 1 mg/kg IP): High (A high level of activity is indicated by a score of 6 or more)
- T/C volume activity (CHLA258 Ewing xenograft; 1 mg/kg IP): High (High activity = T/C ≤0.15)
- EFS T/C (CHLA258 Ewing xenograft; [12]): >4.2
- Median final RTV (CD45%) (CHLA258 Ewing xenograft; [12]): 0.0
- Tumor volume T/C (CHLA258 Ewing xenograft; 1 mg/kg IP, Day 21 or earlier): 0.01
- EFS activity ([1]; 1 mg/kg IP): High (High activity requires: (a) an EFS T/C >2; (b) a significant difference in EFS distributions, and (c) a net reduction in median tumor volume for animals in the treated group at the end of treatment as compared to at treatment initiation)
- Response activity ([1]; 1 mg/kg IP): High (A high level of activity is indicated by a score of 6 or more)
- T/C volume activity ([1]; 1 mg/kg IP): High (High activity = T/C ≤0.15)
- EFS T/C [1, 12]: >4.3
- Median final RTV (CD45%) [1, 12]: 0.0
- Tumor volume T/C ([1]; 1 mg/kg IP, Day 21 or earlier): 0.11
- EFS activity ([2]; 1 mg/kg IP): High (High activity requires: (a) an EFS T/C >2; (b) a significant difference in EFS distributions, and (c) a net reduction in median tumor volume for animals in the treated group at the end of treatment as compared to at treatment initiation)
- Response activity ([2]; 1 mg/kg IP): High (A high level of activity is indicated by a score of 6 or more)
- T/C volume activity ([2]; 1 mg/kg IP): High (High activity = T/C ≤0.15)
- EFS T/C [2, 12]: >6.3
- Median final RTV (CD45%) [2, 12]: 0.0
- Tumor volume T/C ([2]; 1 mg/kg IP, Day 21 or earlier): 0.10
- EFS activity ([3]; 1 mg/kg IP): High (High activity requires: (a) an EFS T/C >2; (b) a significant difference in EFS distributions, and (c) a net reduction in median tumor volume for animals in the treated group at the end of treatment as compared to at treatment initiation)
- Response activity ([3]; 1 mg/kg IP): Int (intermediate activity by a score of ≥2 but <6)
- T/C volume activity ([3]; 1 mg/kg IP): Int (Intermediate activity = T/C ≤0.45 but >0.15)
- EFS T/C [3, 12]: >3.3
- Median final RTV (CD45%) [3, 12]: 0.7
- Tumor volume T/C ([3]; 1 mg/kg IP, Day 21 or earlier): 0.44
- Response activity ([4]; 1 mg/kg IP): Low (low activity by a score of <2)
- T/C volume activity ([4]; 1 mg/kg IP): Low (Low activity = T/C >0.45)
- EFS T/C [4, 12]: >1.1
- Median final RTV (CD45%) [4, 12]: >4
- Tumor volume T/C ([4]; 1 mg/kg IP, Day 21 or earlier): 0.78
- EFS activity ([5]; 1 mg/kg IP): Int (Intermediate activity = criteria (a) and (b) above, but not having a net reduction in median tumor volume for treated animals at the end of the study)
- Response activity ([5]; 1 mg/kg IP): High (A high level of activity is indicated by a score of 6 or more)
- T/C volume activity ([5]; 1 mg/kg IP): High (High activity = T/C ≤0.15)
- EFS T/C [5, 12]: >7.1
- Median final RTV (CD45%) [5, 12]: 3.8
- Tumor volume T/C ([5]; 1 mg/kg IP, Day 21 or earlier): 0.07
- EFS activity ([6]; NB-1643, 1 mg/kg IP): High (High activity requires: (a) an EFS T/C >2; (b) a significant difference in EFS distributions, and (c) a net reduction in median tumor volume for animals in the treated group at the end of treatment as compared to at treatment initiation)
- Response activity ([6]; NB-1643, 1 mg/kg IP): High (A high level of activity is indicated by a score of 6 or more)
- T/C volume activity ([6]; NB-1643, 1 mg/kg IP): High (High activity = T/C ≤0.15)
- EFS T/C [6, 13]: >4.7
- Median final RTV (CD45%) [6, 13]: 0.6
- Tumor volume T/C ([6]; NB-1643, 1 mg/kg IP, Day 21 or earlier): 0.01
- objective response ([6]; NB-1643 neuroblastoma xenograft): achieved an objective response
- EFS activity ([7]; 1 mg/kg IP): High (High activity requires: (a) an EFS T/C >2; (b) a significant difference in EFS distributions, and (c) a net reduction in median tumor volume for animals in the treated group at the end of treatment as compared to at treatment initiation)
- Response activity ([7]; 1 mg/kg IP): High (A high level of activity is indicated by a score of 6 or more)
- T/C volume activity ([7]; 1 mg/kg IP): Int (Intermediate activity = T/C ≤0.45 but >0.15)
- EFS T/C [7, 12]: >2.7
- Median final RTV (CD45%) [7, 12]: 0.2
- Tumor volume T/C ([7]; 1 mg/kg IP, Day 21 or earlier): 0.24
- EFS activity ([8]; 1.5 mg/kg IP): Int (Intermediate activity = criteria (a) and (b) above, but not having a net reduction in median tumor volume for treated animals at the end of the study)
- Response activity ([8]; 1.5 mg/kg IP): High (A high level of activity is indicated by a score of 6 or more)
- EFS T/C [8, 14]: >4.4
- Median final RTV (CD45%) ([8]; CD45%, 1.5 mg/kg IP): 3.0%
- EFS activity ([9]; 1.5 mg/kg IP): High (High activity requires: (a) an EFS T/C >2; (b) a significant difference in EFS distributions, and (c) a net reduction in median tumor volume for animals in the treated group at the end of treatment as compared to at treatment initiation)
- Response activity ([9]; 1.5 mg/kg IP): High (A high level of activity is indicated by a score of 6 or more)
- EFS T/C [9, 14]: >8.4
- Median final RTV (CD45%) ([9]; CD45%, 1.5 mg/kg IP): 0.0%
- xenografts with CR or maintained CR ([10]; Ewing sarcoma xenografts): four of five
- xenografts with CR or maintained CR ([10]; Ewing sarcoma xenografts, listed as eribulin): 4 of 5
- xenografts with high EFS T/C activity ([10]; evaluable Ewing sarcoma xenografts): three of four
- xenografts with high EFS T/C activity ([10]; evaluable osteosarcoma xenografts): three of five
- xenografts with significant difference in EFS distribution compared to control ([10]; evaluable solid tumor xenografts, 1 mg/kg): 29 of 35
- xenografts with CR or maintained CR ([10]; glioblastoma xenografts): two of four
- xenografts with high EFS T/C activity ([10]; glioblastoma xenografts): two of four
- xenografts with CR or maintained CR ([10]; osteosarcoma xenografts): three of six
- xenografts with high activity ([10]; osteosarcoma xenografts): three
- xenografts with CR or maintained CR ([10]; rhabdomyosarcoma xenografts): six of seven
- xenografts with MCR ([10]; rhabdomyosarcoma xenografts): 6 of 7
- xenografts with high EFS T/C activity ([10]; rhabdomyosarcoma xenografts): six of seven
- lines with high EFS T/C activity ([10]; solid tumor models): 17
- lines with intermediate EFS T/C activity ([10]; solid tumor models): seven
- xenografts with objective response ([10]; solid tumor xenografts, 1 mg/kg): 18 of 35
- xenografts with CR or MCR (ALL xenografts; ALL panel): All eight
- xenografts with high EFS T/C activity (ALL xenografts; ALL panel): six of eight
- xenografts with significant difference in EFS distribution compared to control (ALL xenografts; evaluable ALL xenografts, 1.5 mg/kg): 8 of 8
- toxicity rate in the treated groups ([11]; 6 of 409 treated mice, control 1 of 401): 1.5%
- MTD at 6 weeks ([11]; NOD-SCID, mouse, in vivo, ip): 1.5 mg/kg
